# Measured values reported in ChEMBL document CHEMBL2040768, “Synthesis, antimicrobial and cytotoxic activities of sulfone linked bis heterocycles” (Eur J Med Chem, 2012).
# pIC50: −log10 of the molar value. Active and inactive are the calls of the source. No cut-off for these calls is given here.
# Tests used:
# Penicillium chrysogenum [1] = test: Antifungal activity against Penicillium chrysogenum after 48 hrs by broth dilution method; assay type: functional
# Summary of the method: (§1)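 Fungal MIC by broth dilution. Compounds dissolved in DMSO, added at rising concentrations to fungal culture tubes, incubated 28 °C for 48 h. Tubes read for visible turbidity alongside a solvent control; lowest concentration with no visible growth taken as MIC.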
# Pseudomonas aeruginosa [2] = test: Antibacterial activity against Pseudomonas aeruginosa at 50 ug/ml after 24 hrs by agar well diffusion method; assay type: functional; conditions: read-out: DIZ
# Summary of the method: (§2)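 Agar well diffusion. Nutrient plates swabbed with 24 h broth culture of the bacterium; 6 mm wells bored and loaded with DMSO solutions of compound (wells at 50 and 100 per well). Chloramphenicol positive control, DMSO negative control. Plates held 37 °C, 24 h; inhibition zone diameter (mm) measured, mean of duplicates.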
# Pseudomonas aeruginosa [3] = test: Antibacterial activity against Pseudomonas aeruginosa at 100 ug/ml after 24 hrs by agar well diffusion method; assay type: functional; conditions: read-out: DIZ; summary of the method: as §2
# Aspergillus niger [4] = test: Antifungal activity against Aspergillus niger at 100 ug/ml after 48 hrs by agar well diffusion method; assay type: functional; conditions: read-out: DIZ
# Summary of the method: (§3)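 Fungal agar well diffusion. Plates swabbed with fungal culture, 6 mm wells filled with DMSO solutions of compound (50 and 100 per well). Ketoconazole positive and DMSO negative controls. Plates incubated 28 °C for 48 h; zone of inhibition diameter (mm) read, average of duplicates.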
# Klebsiella pneumoniae [5] = test: Bactericidal activity against Klebsiella pneumoniae after 24 hrs by broth dilution method; assay type: functional
# Staphylococcus aureus [6] = test: Antibacterial activity against Staphylococcus aureus after 24 hrs by broth dilution method; assay type: functional
# Summary of the method: (§4)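 Broth dilution MIC. Test samples in DMSO added at increasing concentrations to tubes of nutrient broth cultures, incubated 37 °C for 24 h. Visible turbidity scored against NB control; solvent and no-sample controls included. MIC = lowest concentration preventing visible growth.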
# Aspergillus niger [7] = test: Antifungal activity against Aspergillus niger after 48 hrs by broth dilution method; assay type: functional; summary of the method: as §1
# Staphylococcus aureus [8] = test: Bactericidal activity against Staphylococcus aureus after 24 hrs by broth dilution method; assay type: functional
# Staphylococcus aureus [9] = test: Antibacterial activity against Staphylococcus aureus at 50 ug/ml after 24 hrs by agar well diffusion method; assay type: functional; conditions: read-out: DIZ; summary of the method: as §2
# Klebsiella pneumoniae [10] = test: Antibacterial activity against Klebsiella pneumoniae at 50 ug/ml after 24 hrs by agar well diffusion method; assay type: functional; conditions: read-out: DIZ; summary of the method: as §2
# Klebsiella pneumoniae [11] = test: Antibacterial activity against Klebsiella pneumoniae at 100 ug/ml after 24 hrs by agar well diffusion method; assay type: functional; conditions: read-out: DIZ; summary of the method: as §2
# Staphylococcus aureus [12] = test: Antibacterial activity against Staphylococcus aureus at 100 ug/ml after 24 hrs by agar well diffusion method; assay type: functional; conditions: read-out: DIZ; summary of the method: as §2
# Pseudomonas aeruginosa [13] = test: Bactericidal activity against Pseudomonas aeruginosa after 24 hrs by broth dilution method; assay type: functional
# Aspergillus niger [14] = test: Antifungal activity against Aspergillus niger at 50 ug/ml after 48 hrs by agar well diffusion method; assay type: functional; conditions: read-out: DIZ; summary of the method: as §3
# Penicillium chrysogenum [15] = test: Antifungal activity against Penicillium chrysogenum at 50 ug/ml after 48 hrs by agar well diffusion method; assay type: functional; conditions: read-out: DIZ; summary of the method: as §3
# Penicillium chrysogenum [16] = test: Fungicidal activity against Penicillium chrysogenum after 48 hrs by broth dilution method; assay type: functional
# Bacillus subtilis [17] = test: Bactericidal activity against Bacillus subtilis after 24 hrs by broth dilution method; assay type: functional
# Penicillium chrysogenum [18] = test: Antifungal activity against Penicillium chrysogenum at 100 ug/ml after 48 hrs by agar well diffusion method; assay type: functional; conditions: read-out: DIZ; summary of the method: as §3
# Klebsiella pneumoniae [19] = test: Antibacterial activity against Klebsiella pneumoniae after 24 hrs by broth dilution method; assay type: functional; summary of the method: as §4
# Bacillus subtilis [20] = test: Antibacterial activity against Bacillus subtilis at 100 ug/ml after 24 hrs by agar well diffusion method; assay type: functional; conditions: read-out: DIZ; summary of the method: as §2
# Pseudomonas aeruginosa [21] = test: Antibacterial activity against Pseudomonas aeruginosa after 24 hrs by broth dilution method; assay type: functional; summary of the method: as §4
# A549 [22] = test: Cytotoxicity against human A549 cells up to 0.2 mM after 72 hrs by MTT assay
# Bacillus subtilis [23] = test: Antibacterial activity against Bacillus subtilis after 24 hrs by broth dilution method; assay type: functional; summary of the method: as §4
# Aspergillus niger [24] = test: Fungicidal activity against Aspergillus niger after 48 hrs by broth dilution method; assay type: functional
# Bacillus subtilis [25] = test: Antibacterial activity against Bacillus subtilis at 50 ug/ml after 24 hrs by agar well diffusion method; assay type: functional; conditions: read-out: DIZ; summary of the method: as §2
# Penicillium chrysogenum [26] = test: Ratio of MFC to MIC for Penicillium chrysogenum after 48 hrs; assay type: functional
# Bacillus subtilis [27] = test: Ratio of MBC to MIC for Bacillus subtilis after 24 hrs; assay type: functional
# A549 [28] = test: Cytotoxicity against human A549 cells assessed as decrease in viability at 100 to 200 uM after 72 hrs by MTT assay; assay type: functional, cell-based
# Summary of the method: (§5)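 A549 lung carcinoma cells, 5 × 10⁴ per well, in DMEM with 10% FBS and antibiotics at 37 °C, 5% CO₂. After 3–4 h attachment, compound added at various concentrations for 72 h. MTT then added for 3 h, formazan dissolved in DMSO, absorbance read at 550 nm. Triplicate wells, three independent experiments; IC50 derived by curve fitting.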
# A549 [29] = test: Cytotoxicity against human A549 cells after 72 hrs by MTT assay; assay type: functional, cell-based; summary of the method: as §5
# A549 [30] = test: Cytotoxicity against human A549 cells assessed as viability at 12.5 uM after 72 hrs by MTT assay; assay type: functional; conditions: A549, 72 h, read-out: Activity; summary of the method: as §5
Structure (SMILES),MIC (Penicillium chrysogenum [1]),zone of inhibition at 50 µg/mL (Pseudomonas aeruginosa [2]),zone of inhibition at 100 µg/mL (Pseudomonas aeruginosa [3]),zone of inhibition at 100 µg/mL (Aspergillus niger [4]),MBC (Klebsiella pneumoniae [5]),MIC (Staphylococcus aureus [6]),MIC (Aspergillus niger [7]),MBC (Staphylococcus aureus [8]),zone of inhibition at 50 µg/mL (Staphylococcus aureus [9]),zone of inhibition at 50 µg/mL (Klebsiella pneumoniae [10]),zone of inhibition at 100 µg/mL (Klebsiella pneumoniae [11]),zone of inhibition at 100 µg/mL (Staphylococcus aureus [12]),MBC (Pseudomonas aeruginosa [13]),zone of inhibition at 50 µg/mL (Aspergillus niger [14]),zone of inhibition at 50 µg/mL (Penicillium chrysogenum [15]),MFC (Penicillium chrysogenum [16]),MBC (Bacillus subtilis [17]),zone of inhibition at 100 µg/mL (Penicillium chrysogenum [18]),zone of inhibition at 100 µg/mL (Bacillus subtilis [20]),zone of inhibition at 50 µg/mL (Bacillus subtilis [25]),also measured
Nn1c(CS(=O)(=O)Nc2ccc(Cl)cc2)nnc1CS(=O)(=O)c1c[nH]cc1S(=O)(=O)c1ccc(Cl)cc1,50 mg/L,25 mm,28 mm,34 mm,> 200 mg/L,50 mg/L,25 mg/L,200 mg/L,30 mm,34 mm,36 mm,33 mm,> 200 mg/L,32 mm,33 mm,> 200 mg/L,100 mg/L,36 mm,33 mm,29 mm,MIC (Klebsiella pneumoniae [19]): 100 mg/L; MIC (Pseudomonas aeruginosa [21]): 50 mg/L; Activity (A549 [22]): inactive; MIC (Bacillus subtilis [23]): 25 mg/L; MFC (Aspergillus niger [24]): 100 mg/L
Nn1c(CS(=O)(=O)Nc2ccc(Cl)cc2)nnc1CS(=O)(=O)c1c[nH]nc1S(=O)(=O)c1ccc(Cl)cc1,25 mg/L,30 mm,32 mm,34 mm,200 mg/L,50 mg/L,12.5 mg/L,200 mg/L,31 mm,37 mm,39 mm,34 mm,100 mg/L,30 mm,33 mm,100 mg/L,50 mg/L,37 mm,35 mm,33 mm,MIC (Klebsiella pneumoniae [19]): 50 mg/L; MIC (Pseudomonas aeruginosa [21]): 25 mg/L; Activity (A549 [22]): inactive; MIC (Bacillus subtilis [23]): 12.5 mg/L; MFC (Aspergillus niger [24]): 50 mg/L
Nn1c(CS(=O)(=O)/C=C/S(=O)(=O)c2ccc(Cl)cc2)nnc1CS(=O)(=O)Nc1ccc(Cl)cc1,25 mg/L,31 mm,33 mm,34 mm,100 mg/L,12.5 mg/L,12.5 mg/L,50 mg/L,32 mm,39 mm,40 mm,35 mm,50 mg/L,32 mm,35 mm,50 mg/L,25 mg/L,38 mm,38 mm,36 mm,Ratio (Penicillium chrysogenum [26]): 2; Ratio (Bacillus subtilis [27]): 2; MIC (Klebsiella pneumoniae [19]): 25 mg/L; MIC (Pseudomonas aeruginosa [21]): 12.5 mg/L; Activity (A549 [22]): inactive; MIC (Bacillus subtilis [23]): 12.5 mg/L; MFC (Aspergillus niger [24]): 100 mg/L
O=S(=O)(/C=C/S(=O)(=O)c1ccc(Cl)cc1)Cc1nnc(CS(=O)(=O)Nc2ccc(Cl)cc2)o1,–,16 mm,19 mm,22 mm,–,–,–,–,14 mm,15 mm,17 mm,17 mm,–,19 mm,21 mm,–,–,25 mm,17 mm,15 mm,"Activity (A549 [28]): Active; Activity (A549 [29]): Dose-dependent effect; pIC50 (A549 [29]; A549, 72 h): 4.50; viability at 12.5 µM (A549 [30]): > 75%"
